We go through one compound from ChEMBL document CHEMBL5247671, “Design and Synthesis of Pyrazole-Based Macrocyclic Kinase Inhibitors Targeting BMPR2” (ACS Med Chem Lett, 2023).

In test [1] the target is T1, Bone morphogenetic protein receptor type-2 (Homo sapiens) (UniProt Q13873).
T1 sequence (whole entry): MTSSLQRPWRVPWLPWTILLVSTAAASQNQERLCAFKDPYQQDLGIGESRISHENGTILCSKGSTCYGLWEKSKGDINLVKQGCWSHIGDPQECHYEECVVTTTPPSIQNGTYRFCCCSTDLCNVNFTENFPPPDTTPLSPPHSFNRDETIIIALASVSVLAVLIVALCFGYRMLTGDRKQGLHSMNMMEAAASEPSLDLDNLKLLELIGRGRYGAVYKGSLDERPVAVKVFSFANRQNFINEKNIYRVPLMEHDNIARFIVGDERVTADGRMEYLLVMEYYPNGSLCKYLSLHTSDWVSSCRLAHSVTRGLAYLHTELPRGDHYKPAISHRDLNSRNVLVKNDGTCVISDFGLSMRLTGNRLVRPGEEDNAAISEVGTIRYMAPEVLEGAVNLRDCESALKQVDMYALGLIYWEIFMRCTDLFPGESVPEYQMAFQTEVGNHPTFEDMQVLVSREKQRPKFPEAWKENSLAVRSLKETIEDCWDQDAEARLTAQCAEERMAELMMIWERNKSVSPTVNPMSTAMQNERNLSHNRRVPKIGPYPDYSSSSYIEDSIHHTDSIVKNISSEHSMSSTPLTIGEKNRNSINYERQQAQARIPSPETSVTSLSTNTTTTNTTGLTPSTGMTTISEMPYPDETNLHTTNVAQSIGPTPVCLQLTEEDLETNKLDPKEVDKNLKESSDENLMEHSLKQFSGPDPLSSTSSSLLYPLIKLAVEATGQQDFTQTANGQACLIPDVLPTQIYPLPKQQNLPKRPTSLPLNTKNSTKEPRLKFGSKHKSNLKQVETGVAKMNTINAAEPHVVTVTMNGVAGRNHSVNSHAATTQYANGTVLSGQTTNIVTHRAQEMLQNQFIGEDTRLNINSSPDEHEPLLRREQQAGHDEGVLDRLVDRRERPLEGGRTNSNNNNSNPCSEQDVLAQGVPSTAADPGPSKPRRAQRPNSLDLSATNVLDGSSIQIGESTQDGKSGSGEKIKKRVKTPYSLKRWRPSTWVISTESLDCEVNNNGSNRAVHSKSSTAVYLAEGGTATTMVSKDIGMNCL
Put plainly: Binding affinity to BMPR2 (unknown origin) assessed as change in enthalpy by ITC assay. Put shortly:
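Binding measured by isothermal titration calorimetry against the recombinant BMPR2 kinase domain. Thermodynamic binding parameters, including the dissociation constant, were derived from the titration data.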

In test [2] the target is Glycogen synthase kinase-3 alpha (Homo sapiens, UniProt P49840). Put plainly: Inhibition of N-terminal NanoLuc-fused full length GSK3A (unknown origin) transfected in HEK293T cells incubated for 2 hrs in presence of tracer K8 by NanoBRET assay. The class given is cell-based. Put shortly: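 Cellular target engagement by NanoBRET in intact cells expressing NanoLuc-fused GSK3A or GSK3B, with EC50 values derived from tracer displacement.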
Sequence of Glycogen synthase kinase-3 alpha (P49840 whole entry, the tested form may be a part): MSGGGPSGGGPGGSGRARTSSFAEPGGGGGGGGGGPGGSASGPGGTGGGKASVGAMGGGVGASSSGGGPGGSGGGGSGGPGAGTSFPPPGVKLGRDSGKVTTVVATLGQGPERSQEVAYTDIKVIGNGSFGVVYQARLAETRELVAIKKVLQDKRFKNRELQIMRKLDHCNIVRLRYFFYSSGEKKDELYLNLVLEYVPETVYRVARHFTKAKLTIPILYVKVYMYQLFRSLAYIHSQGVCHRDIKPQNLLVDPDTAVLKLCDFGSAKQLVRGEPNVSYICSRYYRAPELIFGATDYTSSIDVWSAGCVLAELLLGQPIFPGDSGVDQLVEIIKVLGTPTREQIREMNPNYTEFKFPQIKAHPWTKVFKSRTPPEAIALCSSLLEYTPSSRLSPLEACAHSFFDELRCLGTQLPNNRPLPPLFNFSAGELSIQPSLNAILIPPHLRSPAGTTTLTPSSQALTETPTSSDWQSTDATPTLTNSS

The target in test [3] is Glycogen synthase kinase-3 beta (Homo sapiens, UniProt P49841). Kind of test: Inhibition of N-terminal NanoLuc-fused full length lysed GSK3B (unknown origin) transfected in HEK293T cells incubated for 2 hrs in presence of tracer K8 by NanoBRET assay. The class given is cell-based. In outline: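 GSK3B NanoBRET run in the lysed mode, with cells permeabilized by digitonin to bypass compound cell penetration. EC50 values were derived from tracer displacement.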
Sequence of Glycogen synthase kinase-3 beta (P49841 whole entry, the tested form may be a part): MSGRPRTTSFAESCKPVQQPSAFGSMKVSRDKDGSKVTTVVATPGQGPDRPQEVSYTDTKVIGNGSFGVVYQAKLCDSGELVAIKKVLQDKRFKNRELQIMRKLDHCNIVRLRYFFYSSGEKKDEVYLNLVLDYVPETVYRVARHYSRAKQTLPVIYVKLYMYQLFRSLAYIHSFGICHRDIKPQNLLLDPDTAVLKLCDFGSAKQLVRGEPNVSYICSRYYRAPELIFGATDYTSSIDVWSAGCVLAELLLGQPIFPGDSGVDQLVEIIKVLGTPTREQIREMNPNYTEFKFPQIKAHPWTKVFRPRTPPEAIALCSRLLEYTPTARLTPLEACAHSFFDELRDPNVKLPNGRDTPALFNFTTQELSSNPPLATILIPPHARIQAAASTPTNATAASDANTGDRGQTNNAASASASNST

Test [4] has as its target BMP-2-inducible protein kinase (Homo sapiens) (UniProt Q9NSY1). Kind of test: Inhibition of recombinant BMP2K (unknown origin) at 10 uM by DSF assay relative to staurosporine. In outline: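 Differential scanning fluorimetry on an in-house panel of 90 recombinant kinases. Stabilization is read as the shift in melting temperature (ΔTm) relative to ligand-free protein. Staurosporine served as the positive control, and binding was also compared against its ΔTm.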

The target in test [5] is T1, Bone morphogenetic protein receptor type-2 (Homo sapiens). Put plainly: Inhibition of recombinant BMPR2 (unknown origin) at 10 uM by DSF assay relative to […].
Test [6] has as its system T2, Receptor-type tyrosine-protein kinase FLT3 (Homo sapiens), P36888 [D835V].
T2 sequence (whole entry): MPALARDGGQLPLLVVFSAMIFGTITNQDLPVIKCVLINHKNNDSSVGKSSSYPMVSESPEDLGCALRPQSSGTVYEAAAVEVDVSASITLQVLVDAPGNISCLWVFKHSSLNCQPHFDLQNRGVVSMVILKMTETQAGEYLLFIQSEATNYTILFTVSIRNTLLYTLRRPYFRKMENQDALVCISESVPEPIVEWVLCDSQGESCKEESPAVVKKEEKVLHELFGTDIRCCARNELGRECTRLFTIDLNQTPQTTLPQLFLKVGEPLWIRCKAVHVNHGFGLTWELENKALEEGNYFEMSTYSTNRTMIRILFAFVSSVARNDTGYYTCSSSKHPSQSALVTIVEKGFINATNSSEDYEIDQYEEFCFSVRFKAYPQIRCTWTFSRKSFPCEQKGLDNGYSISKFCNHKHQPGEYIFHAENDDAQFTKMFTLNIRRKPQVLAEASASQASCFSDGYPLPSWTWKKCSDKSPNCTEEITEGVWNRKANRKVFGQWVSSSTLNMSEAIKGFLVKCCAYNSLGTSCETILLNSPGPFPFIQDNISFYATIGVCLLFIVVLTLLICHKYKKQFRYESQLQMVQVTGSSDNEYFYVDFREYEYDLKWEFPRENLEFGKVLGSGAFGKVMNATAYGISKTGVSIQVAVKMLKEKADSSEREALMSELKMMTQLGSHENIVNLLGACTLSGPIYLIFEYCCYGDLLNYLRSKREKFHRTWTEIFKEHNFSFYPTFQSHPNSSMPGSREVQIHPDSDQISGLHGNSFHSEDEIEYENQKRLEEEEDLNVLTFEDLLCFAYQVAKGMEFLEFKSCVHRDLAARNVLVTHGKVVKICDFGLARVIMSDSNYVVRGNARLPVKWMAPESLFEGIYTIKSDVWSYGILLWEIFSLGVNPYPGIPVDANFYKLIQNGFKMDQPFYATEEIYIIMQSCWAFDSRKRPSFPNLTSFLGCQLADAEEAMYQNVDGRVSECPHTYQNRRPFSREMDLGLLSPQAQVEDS
Kind of test: Inhibition of FLT3 D835V mutant (unknown origin) at 1 uM by Kinomescan assay relative to staurosporine.

Test [7] concerns the target T1, Bone morphogenetic protein receptor type-2 (Homo sapiens). Put plainly: Inhibition of BMPR2 (unknown origin) assessed as residual activity at 1 uM by Kinomescan assay relative to staurosporine.
The target of test [8] is Serine/threonine-protein kinase RIO2 (Homo sapiens) (UniProt Q9BVS4). Put plainly: Inhibition of RIOK2 (unknown origin) assessed as residual activity at 1 uM by Kinomescan assay relative to staurosporine.
Sequence of Serine/threonine-protein kinase RIO2 (Homo sapiens) (Q9BVS4 whole entry, looked up): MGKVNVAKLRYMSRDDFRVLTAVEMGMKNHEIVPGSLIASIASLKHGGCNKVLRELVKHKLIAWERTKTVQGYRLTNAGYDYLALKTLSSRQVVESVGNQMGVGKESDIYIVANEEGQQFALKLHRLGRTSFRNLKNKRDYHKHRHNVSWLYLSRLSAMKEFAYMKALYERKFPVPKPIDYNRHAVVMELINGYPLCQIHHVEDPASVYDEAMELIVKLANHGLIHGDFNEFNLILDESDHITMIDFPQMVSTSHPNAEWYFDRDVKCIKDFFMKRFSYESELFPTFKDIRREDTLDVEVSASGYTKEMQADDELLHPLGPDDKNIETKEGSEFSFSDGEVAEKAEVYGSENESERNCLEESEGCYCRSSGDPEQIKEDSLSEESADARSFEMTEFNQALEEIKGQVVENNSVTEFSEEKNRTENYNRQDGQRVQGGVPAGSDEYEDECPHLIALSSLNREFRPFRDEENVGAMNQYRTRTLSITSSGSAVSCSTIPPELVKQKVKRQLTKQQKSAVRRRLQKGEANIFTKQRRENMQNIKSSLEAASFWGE

Sequence of BMP-2-inducible protein kinase (Homo sapiens) (Q9NSY1 whole entry, looked up): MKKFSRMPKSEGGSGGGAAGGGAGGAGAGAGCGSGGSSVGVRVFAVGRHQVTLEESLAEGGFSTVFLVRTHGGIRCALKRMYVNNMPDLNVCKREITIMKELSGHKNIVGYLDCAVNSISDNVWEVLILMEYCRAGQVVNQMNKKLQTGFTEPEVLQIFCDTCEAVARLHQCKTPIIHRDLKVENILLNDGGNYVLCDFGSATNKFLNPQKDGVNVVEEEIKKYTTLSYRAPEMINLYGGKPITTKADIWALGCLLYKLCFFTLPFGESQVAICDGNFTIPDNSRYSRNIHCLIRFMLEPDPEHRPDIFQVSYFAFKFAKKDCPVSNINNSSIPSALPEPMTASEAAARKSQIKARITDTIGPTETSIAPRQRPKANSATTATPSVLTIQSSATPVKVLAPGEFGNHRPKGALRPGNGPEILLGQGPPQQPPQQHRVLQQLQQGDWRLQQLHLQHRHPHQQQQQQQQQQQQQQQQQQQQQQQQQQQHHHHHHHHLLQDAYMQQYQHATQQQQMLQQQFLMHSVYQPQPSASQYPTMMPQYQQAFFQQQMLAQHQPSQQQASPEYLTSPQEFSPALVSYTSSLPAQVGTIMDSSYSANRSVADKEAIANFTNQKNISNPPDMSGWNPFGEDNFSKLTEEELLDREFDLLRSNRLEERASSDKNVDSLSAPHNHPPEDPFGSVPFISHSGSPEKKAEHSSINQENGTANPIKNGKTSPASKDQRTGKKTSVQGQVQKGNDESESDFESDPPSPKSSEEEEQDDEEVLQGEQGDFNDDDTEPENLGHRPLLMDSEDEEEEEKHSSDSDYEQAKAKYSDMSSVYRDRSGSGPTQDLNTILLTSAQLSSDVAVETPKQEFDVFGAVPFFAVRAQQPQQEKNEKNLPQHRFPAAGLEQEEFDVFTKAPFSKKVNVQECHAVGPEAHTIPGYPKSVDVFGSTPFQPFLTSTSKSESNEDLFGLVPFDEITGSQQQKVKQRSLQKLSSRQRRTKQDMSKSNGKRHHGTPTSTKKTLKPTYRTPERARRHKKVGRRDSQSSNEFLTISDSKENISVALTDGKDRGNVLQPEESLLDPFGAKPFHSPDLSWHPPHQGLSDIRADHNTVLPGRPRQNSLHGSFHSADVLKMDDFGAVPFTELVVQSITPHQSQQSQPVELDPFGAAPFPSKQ

With `O=C1NCCc2ccc(cc2)Nc2nccc(n2)Nc2cc1[nH]n2`, the deltaH in test [1] is -8.41 kcal/mol. For the same compound, the figures for the IC50 in test [2] and in test [3] were 11 µM and 2.3 µM, respectively. Besides, the inhibition in test [4] came out at 30%; in test [5], 103%; in test [6] it was 4.5%. For the same compound, the Activity in test [7] was determined as 8.3%; in test [8], 27%.
